Converted amounts (≈) assume the structure as drawn.
system: Mycobacterium tuberculosis; experiment: Antitubercular activity against Mycobacterium tuberculosis H37Rv after 6 days by MTT reduction assay; format: functional; settings: 144 h
In short: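 Strain H37Rv tested in 7H9 broth across serial twofold compound dilutions, bacilli added to each well. Incubated 6 days, then MTT (1 mg/mL) added for one further day. Formazan solubilized and absorbance read at 570 nm. MIC taken as lowest concentration inhibiting growth, with untreated bacilli serving as growth control.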

SMILES	MIC [µg/mL]
COc1ccc(/C=C/C(=O)Nc2ccccn2)cc1OC	125 (≈ 440 µM)
COc1cc(/C=C/C(=O)SCCNC(C)=O)cc(OC)c1O	125 (≈ 384 µM)
COc1cc(/C=C/C(=O)SCCNC(C)=O)ccc1O	125 (≈ 423 µM)
COc1ccc(/C=C/C(=O)SCCNC(C)=O)cc1	63 (≈ 226 µM)
COc1cc(/C=C/C(=O)NCCc2c[nH]c3ccccc23)ccc1O	8 (≈ 23.8 µM)
CC(=O)NCCSC(=O)/C=C/c1ccc(O)cc1	63 (≈ 237 µM)
CC(=O)NCCNC(=O)/C=C/c1ccc(OCC=C(C)C)cc1	63 (≈ 199 µM)
COc1ccc(/C=C/C(=O)Nc2ccccn2)cc1	63 (≈ 248 µM)
O=C(/C=C/c1ccc(O)cc1)Sc1ccccc1	8 (≈ 31.2 µM)
CC(C)=CCOc1ccc(/C=C/C(=O)Nc2ccccn2)cc1	16 (≈ 51.9 µM)
CC(C)=CCC/C(C)=C/COc1ccc(/C=C/C(=O)Nc2ccccn2)cc1	1 (≈ 2.66 µM)
CC(=O)NCCSC(=O)/C=C/c1ccc(OC/C=C(\C)CCC=C(C)C)cc1	0.6 (≈ 1.49 µM)
CC(=O)NCCNC(=O)/C=C/c1ccc(OC/C=C(\C)CCC=C(C)C)cc1	0.1 (≈ 0.26 µM)
COc1ccc(/C=C/C(=O)NCCNC(C)=O)cc1	> 500
CC(C)=CCOc1ccc(/C=C/C(=O)NCCc2c[nH]c3ccccc23)cc1	63 (≈ 168 µM)
CC(C)=CCC/C(C)=C/COc1ccc(/C=C/C(=O)NCCc2c[nH]c3ccccc23)cc1	32 (≈ 72.3 µM)
COc1cc(/C=C/C(=O)Sc2ccccc2)ccc1O	8 (≈ 27.9 µM)
CC(=O)NCCSC(=O)/C=C/c1ccc(OCC=C(C)C)cc1	32 (≈ 96 µM)
COc1ccc(/C=C/C(=O)NCCc2c[nH]c3ccccc23)cc1	500 (≈ 1560 µM)
CC(=O)NCCSC(=O)/C=C/c1ccc(OC/C=C(/C)CC/C=C(/C)CCC=C(C)C)cc1	0.6 (≈ 1.28 µM)

Source: ChEMBL document CHEMBL1149077, “Synthesis and evaluation of a novel series of pseudo-cinnamic derivatives as antituberculosis agents” (2009)
